The target in data set [1] is Metabotropic glutamate receptor 5 (Rattus norvegicus, UniProt P31424). Kind of data set: Displacement of [3H]3-methoxy-5-(pyridin-2-ylethynyl)pyridine from glutamate 5 receptor of rat cortical membranes. The class given is cell membranes, Membrane. In a few lines: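 Native mGlu5 in rat cortical membranes; displacement of bound [3H]-3-methoxy-5-(pyridin-2-ylethynyl)pyridine by test compound. Ki given as geometric mean with lower and upper limits and number of replicates.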
(In a radioligand displacement assay an active substance lowers the binding of a labelled ligand.)

The target of data set [2] is Metabotropic glutamate receptor 5 (Homo sapiens, UniProt P41594). Kind of data set: Inhibitory concentration towards human glutamate receptor 5 in calcium flux assay. In kind it is functional. In a few lines: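 Ltk cells stably expressing human recombinant mGlu5; glutamate as agonist. Cytosolic Ca2+ changes read by fura-2 fluorescence in an automated format. IC50 given as geometric mean with limits and replicate number.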
In general terms: Calcium assays in cells follow changes in intracellular calcium, usually with a dye or a luminescent sensor.

Data set [3] is described as follows: Volume of distribution in rat. In kind it is ADME, organism-based. The conditions noted are these: in vivo. In a few lines:
(§1)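 Sprague-Dawley rats given 2 mg/kg iv (n = 2/group) and 10 mg/kg po (n = 3/group). Clearance, volume of distribution, half-life and oral bioavailability derived from plasma concentration profiles.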

Data set [4] can be described thus: Maximum concentration in rat when administered at 10 mg/kg perorally. On the set-up: dose 10 mg/kg, route oral. In kind it is ADME, organism-based. The conditions noted are these: in vivo, po. In outline: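 Sprague-Dawley rats dosed 10 mg/kg po (n = 3/group); maximum plasma concentration recorded.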
A short description of data set [5]: Bioavailability in rat. In kind it is ADME, organism-based. The conditions noted are these: in vivo. In a few lines:
as §1

Data set [6] in a line: Half life in rat. The class given is ADME. The conditions noted are these: in vivo. In outline:
as §1

A short description of data set [7]: Plasma clearance in rat. In kind it is ADME, organism-based. The conditions noted are these: read-out: Clp. In a few lines:
as §1

The test system of data set [8] is Rattus norvegicus. Nature of the data set: In vivo receptor occupancy was determined in rats administered intraperitoneally after 1 hr. The conditions noted are these: ip. The class given is functional.
Data set [9] in a line: Brain level after 1 hr following 3 mg/kg dose administered intraperitoneally. The class given is ADME, organism-based. Set-up: dose 3 mg/kg, route intraperitoneal. The conditions noted are these: rat, ip. In outline:
(§2)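 Rats given 3 mg/kg ip; plasma and brain concentrations measured at 1 h after dosing.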

For data set [10], the system named is Rattus norvegicus. Kind of data set: In vivo receptor occupancy was determined in rats administered perorally after 2 hr. The class given is functional. Conditions: po. In a few lines:
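Sprague-Dawley rats dosed orally (n = 5–7/group); tail-vein radioligand given at Tmax, 2 h post-dose. Animals killed 1 min later and brain-bound tracer quantified. Occupancy ED50 from dose–response.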

Data set [11] is described as follows: Plasma level after 1 hr following 3 mg/kg dose administered intraperitoneally. The class given is ADME, organism-based. On the set-up: dose 3 mg/kg, route intraperitoneal. Conditions: rat, ip, read-out: Plasma Level. In outline: as §2
In data set [12] the test system is Rattus norvegicus. Kind of data set: In vivo receptor occupancy was determined in rats administered perorally after 30 min. The class given is functional. Conditions: po, 0.5 h.
Data set [13] can be described thus: Brain level after 1 hr following 10 mg/kg dose administered intraperitoneally. Conditions: rat, ip. In kind it is ADME, organism-based. Set-up: dose 10 mg/kg, route intraperitoneal. In a few lines: (§3)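 Rats given 10 mg/kg ip; plasma and brain concentrations measured at 1 h after dosing.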
Data set [14] concerns Rattus norvegicus. Kind of data set: Blockage of fear-conditioning in rats determined in the fear-potentiated startle (FPS) model of anxiety administered perorally after 1 hr. Conditions: po. The class given is functional. In a few lines:
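Fear-potentiated startle in Wistar rats (n = 8/group), acute oral dosing, tested 1 h after administration. Startle amplitude compared in dark versus light; ED50 for blocking fear expression.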

Data set [15] in a line: Plasma level after 1 hr following 10 mg/kg dose administered intraperitoneally. In kind it is ADME, organism-based. Set-up: dose 10 mg/kg, route intraperitoneal. The conditions noted are these: rat, ip, read-out: Plasma Level. In outline: as §3

A value given as a limit tells only on which side of the number the result lay.

This is an account of results in ChEMBL document CHEMBL1138743, “Discovery of novel heteroarylazoles that are metabotropic glutamate subtype 5 receptor antagonists with anxiolytic activity” (J Med Chem, 2004).

Chain of Metabotropic glutamate receptor 5 (Rattus norvegicus, UniProt P31424) (P31424 whole entry): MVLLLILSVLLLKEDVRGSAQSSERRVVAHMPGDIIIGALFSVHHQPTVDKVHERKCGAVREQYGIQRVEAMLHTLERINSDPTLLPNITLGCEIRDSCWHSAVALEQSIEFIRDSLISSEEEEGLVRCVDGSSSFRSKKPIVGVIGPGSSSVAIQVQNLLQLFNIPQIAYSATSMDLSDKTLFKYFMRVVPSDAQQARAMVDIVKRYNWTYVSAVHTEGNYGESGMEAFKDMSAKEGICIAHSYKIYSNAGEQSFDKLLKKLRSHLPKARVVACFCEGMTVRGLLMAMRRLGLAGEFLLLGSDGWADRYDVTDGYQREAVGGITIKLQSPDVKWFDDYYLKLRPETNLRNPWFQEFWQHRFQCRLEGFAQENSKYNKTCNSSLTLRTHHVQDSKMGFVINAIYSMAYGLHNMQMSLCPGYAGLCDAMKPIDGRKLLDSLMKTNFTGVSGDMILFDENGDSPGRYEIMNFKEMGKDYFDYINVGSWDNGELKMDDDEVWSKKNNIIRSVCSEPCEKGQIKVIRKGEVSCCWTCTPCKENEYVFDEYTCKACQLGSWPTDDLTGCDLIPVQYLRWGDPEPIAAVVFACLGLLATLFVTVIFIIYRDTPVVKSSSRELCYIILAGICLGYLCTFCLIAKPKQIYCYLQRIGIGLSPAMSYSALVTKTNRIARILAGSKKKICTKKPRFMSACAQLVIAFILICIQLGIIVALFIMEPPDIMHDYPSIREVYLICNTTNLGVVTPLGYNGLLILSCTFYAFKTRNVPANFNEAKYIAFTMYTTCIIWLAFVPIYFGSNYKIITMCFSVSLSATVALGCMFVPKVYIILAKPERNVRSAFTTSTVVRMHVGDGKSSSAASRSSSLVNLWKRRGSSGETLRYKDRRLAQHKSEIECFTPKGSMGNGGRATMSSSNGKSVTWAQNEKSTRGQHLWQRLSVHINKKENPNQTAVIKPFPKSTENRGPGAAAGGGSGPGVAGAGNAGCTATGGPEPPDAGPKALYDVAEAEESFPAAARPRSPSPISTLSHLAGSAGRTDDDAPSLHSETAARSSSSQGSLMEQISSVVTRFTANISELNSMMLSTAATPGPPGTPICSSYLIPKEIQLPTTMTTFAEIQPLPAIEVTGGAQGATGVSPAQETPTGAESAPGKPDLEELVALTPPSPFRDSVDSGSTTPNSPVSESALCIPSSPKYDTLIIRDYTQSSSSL
Chain of Metabotropic glutamate receptor 5 (Homo sapiens, UniProt P41594) (P41594 whole entry): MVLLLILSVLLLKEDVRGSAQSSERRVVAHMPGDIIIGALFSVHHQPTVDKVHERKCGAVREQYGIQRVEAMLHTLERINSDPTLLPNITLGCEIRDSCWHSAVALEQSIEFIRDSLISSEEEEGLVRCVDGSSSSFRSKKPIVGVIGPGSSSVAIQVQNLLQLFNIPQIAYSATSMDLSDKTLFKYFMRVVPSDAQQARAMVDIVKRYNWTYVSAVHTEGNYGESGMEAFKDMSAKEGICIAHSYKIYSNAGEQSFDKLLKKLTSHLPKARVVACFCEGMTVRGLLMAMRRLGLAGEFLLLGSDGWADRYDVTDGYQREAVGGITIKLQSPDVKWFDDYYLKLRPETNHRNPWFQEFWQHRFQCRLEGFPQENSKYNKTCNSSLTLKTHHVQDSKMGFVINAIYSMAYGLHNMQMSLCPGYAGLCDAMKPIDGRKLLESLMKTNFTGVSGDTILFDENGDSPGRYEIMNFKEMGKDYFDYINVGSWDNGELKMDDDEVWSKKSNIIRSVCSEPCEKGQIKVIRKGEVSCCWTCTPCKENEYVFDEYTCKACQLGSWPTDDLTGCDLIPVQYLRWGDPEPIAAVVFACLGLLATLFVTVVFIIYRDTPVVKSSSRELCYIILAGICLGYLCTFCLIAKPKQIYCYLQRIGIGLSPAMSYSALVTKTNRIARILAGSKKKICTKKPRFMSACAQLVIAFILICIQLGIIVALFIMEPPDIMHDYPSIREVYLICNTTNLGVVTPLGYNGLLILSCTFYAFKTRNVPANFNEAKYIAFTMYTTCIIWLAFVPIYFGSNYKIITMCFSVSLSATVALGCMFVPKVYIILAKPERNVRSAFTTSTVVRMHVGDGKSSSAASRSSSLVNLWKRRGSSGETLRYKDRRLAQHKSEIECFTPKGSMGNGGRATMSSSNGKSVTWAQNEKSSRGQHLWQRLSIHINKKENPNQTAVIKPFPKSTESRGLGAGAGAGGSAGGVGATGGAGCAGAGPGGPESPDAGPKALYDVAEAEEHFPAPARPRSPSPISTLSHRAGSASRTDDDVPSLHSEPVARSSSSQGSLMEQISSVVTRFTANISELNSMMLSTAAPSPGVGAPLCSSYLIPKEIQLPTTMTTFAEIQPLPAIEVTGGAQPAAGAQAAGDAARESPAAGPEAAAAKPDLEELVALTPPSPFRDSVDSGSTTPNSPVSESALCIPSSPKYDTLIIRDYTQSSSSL

For orientation: Ki means the dissociation constant of the complex between target and ligand, obtained from inhibition or displacement. Lower therefore signals higher affinity. For orientation: IC50 means the concentration that gives 50% inhibition. For `N#Cc1cccc(-n2ccc(-c3ccccn3)n2)c1`, the affinity in data set [1], expressed as Ki, was 530 nM. Moreover, in data set [2], the IC50 is 440 nM.
`N#Cc1cccc(-c2ccn(-c3ccccn3)n2)c1` yielded a Ki in data set [1] greater than 600 nM. Further, the IC50 in data set [2] is 3600 nM.
In [1], `N#Cc1cccc(-c2cnn(-c3ccccn3)c2)c1` showed a Ki greater than 630 nM. Moreover, the 50% inhibitory concentration (IC50) in [2] worked out at 890 nM.
On to `N#Cc1cccc(-c2cn(-c3ccccn3)nn2)c1`, for which the Ki in data set [1] was greater than 630 nM. In data set [2], the IC50 was greater than 10000 nM.
Regarding `N#Cc1cccc(-n2cc(-c3ccccn3)nn2)c1`, the Ki in data set [1] was greater than 600 nM. In data set [2], the IC50 was determined as 980 nM.
One may read the Vd as a proportionality between amount in the body and measured concentration, not a real space. High values mean extensive tissue distribution, low ones confinement near the circulation. For orientation: Cmax means the maximum level reached in the sampled fluid or tissue. In general, bioavailability refers to the share of a dose that reaches the circulation, judged against a reference dose that is usually intravenous. The low end stands for little systemic uptake, the high end for much systemic uptake. As usually defined, the half-life is the time in which the quantity being followed falls by half. Lower therefore signals rapid decline. For the compound `N#Cc1cccc(-c2cnn(-c3ccccn3)n2)c1`, the Vd in data set [3] was 1 L/kg. In addition, affinity in data set [1] was put at a Ki of 200 nM. Moreover, the IC50 in data set [2] came to 210 nM. The highest level in [4] (Cmax) was 2700 nM. Moreover, in [5], the bioavailability came out at 13%. In [6], this compound had a half-life of 1.7 h. In data set [7], the clearance was determined as 15.1 mL/min/kg.
Take `N#Cc1cccc(-n2ncc(-c3ccccn3)n2)c1`: the Vd in data set [3] is 1.1 L/kg. For the same compound, the Ki in data set [1] worked out at 300 nM. In addition, the IC50 in data set [2] amounted to 80 nM. In data set [4], the highest level (Cmax) was 600 nM. Also, the bioavailability in data set [5] is 3%. The compound further gave a half-life in data set [6] of 2.5 h. For the same compound, the clearance in data set [7] was 15.7 mL/min/kg.
By ED50 is commonly meant the midpoint of the dose-response relation. The compound `N#Cc1cc(F)cc(-n2nnc(-c3ccccn3)n2)c1` had a distribution volume (Vd) in data set [3] of 1.1 L/kg. The ED50 in the data set on Rattus norvegicus [8] is 1.3 mg/kg; in the data set on Rattus norvegicus [10], 3.6 mg/kg. In data set [1], the inhibition constant Ki is 10 nM. Also, the concentration at 1 h came out at 2400 nM in data set [9] and 2700 nM in data set [11]. The IC50 in data set [2] stood at 4 nM. The compound further returned a Cmax in data set [4] of 2500 nM. In addition, the bioavailability in data set [5] stood at 26%. Besides, the clearance in [7] came out at 16.9 mL/min/kg.
Compound `N#Cc1cccc(-n2cc(-c3ccccn3)cn2)c1` registered a Vd in [3] of 3.7 L/kg. Further, the Ki in data set [1] was determined as 250 nM. Also, the IC50 in data set [2] is 140 nM. Further, in data set [4], the Cmax turned out to be 1200 nM. Moreover, in [5], the bioavailability came to 3%. In data set [6], this compound showed a half-life of 5.5 h. The clearance in [7] came to 9.7 mL/min/kg.
In data set [1], `N#Cc1cccc(-c2ncn(-c3ccccn3)n2)c1` showed an inhibitory constant (Ki) greater than 600 nM. In [2], the IC50 worked out at 6150 nM.
As for `N#Cc1cccc(-n2cnc(-c3ccccn3)n2)c1`, the inhibitory constant (Ki) in [1] is greater than 600 nM. In addition, the half-maximal inhibitory concentration (IC50) in data set [2] was found to be 690 nM.
For `N#Cc1cccc(-c2ccn(-c3ccccn3)c2)c1` the same measures were greater than 600 nM and 4620 nM.
In [3], `N#Cc1cccc(-n2ccc(-c3ccccn3)c2)c1` showed a Vd of 3.6 L/kg. In data set [1], this compound returned an inhibition constant (Ki) greater than 600 nM. For the same compound, the IC50 in [2] is 190 nM. This compound also had a Cmax in [4] of 900 nM. The bioavailability in data set [5] is 4%. The compound also showed a half-life in [6] of 1.7 h. In addition, the clearance in [7] was found to be 32.5 mL/min/kg.
`N#Cc1cccc(-c2nc(-c3ccccn3)no2)c1` had an inhibition constant (Ki) in [1] of 490 nM. This lies in the sub-micromolar range.
As for `N#Cc1cccc(-c2cn(-c3ccccn3)cn2)c1`, in data set [1], the inhibition constant Ki was greater than 600 nM. For the same compound, the IC50 in data set [2] is greater than 10000 nM.
For `N#Cc1cccc(-n2cnc(-c3ccccn3)c2)c1`, in that order: greater than 600 nM and 1150 nM.
Consider `N#Cc1cccc(-n2nnc(-c3ccccn3)n2)c1`, for which the figures for the ED50 in the data set with Rattus norvegicus [12], with Rattus norvegicus [8] and in the data set with Rattus norvegicus [14] were 3 mg/kg, 3 mg/kg and 5.4 mg/kg, respectively. Also, the Ki in data set [1] was 190 nM. The concentration at 1 h in [13] worked out at 15300 nM; in data set [15], 10500 nM. In addition, the IC50 in data set [2] worked out at 70 nM. Besides, the concentration in data set [4] peaked (Cmax) at 5800 nM. In data set [7], the clearance stood at 32.9 mL/min/kg.
`N#Cc1cccc(-c2nnn(-c3ccccn3)n2)c1` yielded a Ki in data set [1] of 450 nM. Also, the IC50 in data set [2] came to 270 nM.
